Measured values: ChEMBL document CHEMBL5154764, “Development of small molecules that work cooperatively with ciprofloxacin to clear salmonella biofilms in a chronic gallbladder carriage model” (Eur J Med Chem, 2022)
Calls of active or inactive are those of the source. No cut-off for these calls is given here.

Assays:
[1] = system: Salmonella typhimurium; experiment: Antibiofilm activity against Salmonella typhimurium ATCC 14028 assessed as inhibition of biofilm formation incubated for 24 hrs by crystal violet staining based spectrophotometry; format: functional, organism-based, Salmonella enterica subsp. enterica serovar Typhimurium; conditions: Salmonella enterica, ATCC 14028, 24 h
Method in brief: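 LB overnight cultures (37 °C) set to OD600 0.8, diluted 1:100 into TSB diluted 1:20 in water. Compound at 0.2–100 μM or DMSO added at inoculation. Grown 24 h at 30 °C with nutation, washed, heat-fixed (60 °C, 1 h), stained with crystal violet, dye solubilized in acetic acid, read at 570 nm. IC50 from variable-slope fit of % biofilm vs log concentration. Mean ± SD of three biological replicates.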

[2] = system: Salmonella typhimurium; experiment: Antibiofilm activity against Salmonella typhimurium ATCC 14028 assessed as biofilm dispersal effect incubated for 24 hrs by crystal violet staining based spectrophotometry; format: functional, organism-based, Salmonella enterica subsp. enterica serovar Typhimurium; conditions: Salmonella enterica, ATCC 14028, 24 h
Method in brief: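 Biofilms grown 24 h at 30 °C with nutation in TSB diluted 1:20, from 1:100-diluted LB overnight cultures set to OD600 0.8. Crystal violet staining, acetic acid solubilization, 570 nm read-out. EC50 from variable-slope fit of % biofilm remaining vs log concentration. Mean ± SD of three biological replicates.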

[3] = system: Salmonella typhimurium; experiment: Antibacterial activity against Salmonella typhimurium ATCC 14028 assessed as bacterial growth inhibition at >=100 uM; format: functional, organism-based; conditions: Salmonella enterica subsp. enterica serovar Typhimurium
[4] = system: Salmonella typhimurium; experiment: Antibacterial activity against Salmonella typhimurium ATCC 14028 assessed as bacterial growth inhibition at >=12.5 uM; format: functional, organism-based; conditions: Salmonella enterica subsp. enterica serovar Typhimurium
[5] = system: Salmonella typhimurium; experiment: Antibacterial activity against Salmonella typhimurium ATCC 14028 assessed as bacterial growth inhibition at >= 50 uM; format: functional, organism-based; conditions: Salmonella enterica subsp. enterica serovar Typhimurium
[6] = system: Salmonella typhimurium; experiment: (§1) Antibacterial activity against Salmonella typhimurium ATCC 14028 infected in 129X1/SvJ NRAMP +/+ mouse gallstone model assessed as reduction in bacterial burden in gallblader at 5 mg/kg/day, ip administered for 5 to 15 consecutive days of post infection and measured on day 15 in presence of 4 mg/kg/day ciprofloxacin; format: functional, organism-based; conditions: Salmonella enterica subsp. enterica serovar Typhimurium, time 10.0 day
Method in brief: (§2)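 129X1/SvJ NRAMP+/+ mice given a lithogenic diet (chow plus 1% cholesterol, 0.5% cholic acid) for 8 weeks. Infected i.p. with ~10^3 CFU in 200 μL PBS. Treated daily i.p. on days 5–15 post-infection; vehicle 5% DMSO in PBS. Day 15: gallbladder, liver and spleen homogenized in 1 mL PBS, serially diluted and plated on LB agar (37 °C, 16 h) for CFU counts. One-way ANOVA with Tukey correction.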

[7] = system: Salmonella typhimurium; experiment: as §1, with “assessed as log reduction in” for “assessed as reduction in”, “presence of 1 mg/kg/day ciprofloxacin” for “presence of 4 mg/kg/day ciprofloxacin”; format: functional, Salmonella enterica subsp. enterica serovar Typhimurium; conditions: time 10 day; method in brief: as §2
[8] = system: Salmonella typhimurium; experiment: as §1, with “spleen” for “gallblader”; format: functional, organism-based; conditions: Salmonella enterica subsp. enterica serovar Typhimurium, time 10.0 day; method in brief: as §2
[9] = system: Salmonella typhimurium; experiment: as §1, with “liver” for “gallblader”; format: functional, organism-based; conditions: Salmonella enterica subsp. enterica serovar Typhimurium, time 10.0 day; method in brief: as §2

CN(Cc1ccsc1)CC1CCN(CCc2ccccc2)CC1
IC50 [1]: 21.2 µM
EC50 [2]: > 12000 µM

COc1ccccc1CCN1CCC(CN(C)Cc2ccsc2)CC1
IC50 [1]: 16.9 µM
EC50 [2]: 11800 µM

CN(Cc1ccsc1)CC1CCN(Cc2ccc(F)cc2)CC1
IC50 [1]: 12.9 µM
EC50 [2]: 443 µM

CN(Cc1ccsc1)CC1CCN(CCc2ccccc2C(F)(F)F)CC1
IC50 [1]: 12.7 µM
EC50 [2]: 60 µM

CN(Cc1ccsc1)CC1CCN(CCc2ccc(F)cc2)CC1
IC50 [1]: 16.8 µM
EC50 [2]: 235 µM

CN(Cc1ccsc1)CC1CCN(Cc2c(F)cccc2F)CC1
IC50 [1]: > 200 µM
EC50 [2]: > 12000 µM
growth inhibition (GI) [3]: Active

CN(Cc1ccsc1)CC1CCN(CCc2c(F)cccc2F)CC1
IC50 [1]: 6.3 µM
EC50 [2]: 138 µM

CN(Cc1ccsc1)CC1CCN(CCc2ccc(Br)cc2)CC1
IC50 [1]: 3 µM
EC50 [2]: 57 µM

CN(Cc1ccsc1)CC1CCN(Cc2cccc(F)c2F)CC1
IC50 [1]: 146 µM
EC50 [2]: 870 µM
growth inhibition (GI) [3]: Active

CN(Cc1ccsc1)CC1CCN(CCc2cccc(-c3ccccc3)c2)CC1
IC50 [1]: 1.8 µM
EC50 [2]: 31 µM
growth inhibition (GI) [4]: Active

CN(Cc1ccsc1)CC1CCN(Cc2cccc(Cl)c2Cl)CC1
IC50 [1]: 2.7 µM
EC50 [2]: 70 µM

CN(Cc1ccsc1)CC1CCN(Cc2cc(F)cc(F)c2)CC1
IC50 [1]: 14.2 µM
EC50 [2]: > 12000 µM

CN(Cc1ccsc1)CC1CCN(CCc2ccc(Cl)c(Cl)c2)CC1
IC50 [1]: 1.4 µM
EC50 [2]: 45 µM
growth inhibition (GI) [5]: Active

CN(Cc1ccsc1)CC1CCN(CCc2ccccc2I)CC1
IC50 [1]: 4.3 µM
EC50 [2]: 60 µM
growth inhibition (GI) [5]: Active

CN(Cc1ccsc1)CC1CCN(Cc2ccccc2F)CC1
IC50 [1]: 8.8 µM
EC50 [2]: 125 µM

CN(Cc1ccsc1)CC1CCN(CCc2ccccc2Cl)CC1
IC50 [1]: 6 µM
EC50 [2]: 232 µM

CN(Cc1ccsc1)CC1CCN(CCc2ccc(Cl)cc2Cl)CC1
IC50 [1]: 2.5 µM
EC50 [2]: 22 µM

CN(Cc1ccsc1)CC1CCN(Cc2ccc(Br)c(Br)c2)CC1
IC50 [1]: 11.9 µM
EC50 [2]: 32 µM

CN(Cc1ccsc1)CC1CCN(Cc2cccc(Cl)c2)CC1
IC50 [1]: 5.2 µM
EC50 [2]: 299 µM

CN(Cc1ccsc1)CC1CCN(Cc2ccccc2I)CC1
IC50 [1]: 5.4 µM
EC50 [2]: 79 µM

CN(Cc1ccsc1)CC1CCN(CCc2ccc(I)cc2)CC1
IC50 [1]: 2.6 µM
EC50 [2]: 89 µM
growth inhibition (GI) [5]: Active

CN(Cc1ccsc1)CC1CCN(Cc2ccc(Cl)c(Cl)c2)CC1
IC50 [1]: 3.9 µM
EC50 [2]: 55 µM

CN(Cc1ccsc1)CC1CCN(Cc2cccc(Br)c2)CC1
IC50 [1]: 6.5 µM
EC50 [2]: 142 µM

CN(Cc1ccsc1)CC1CCN(CCc2ccc(Br)c(Br)c2)CC1
Activity [6]: Active
log(activity) [7]: 4.5
Activity [8]: Active
Activity [9]: Active
growth inhibition (GI) [4]: Active

CN(Cc1ccsc1)CC1CCN(CCc2cccc3ccccc23)CC1
IC50 [1]: 2.5 µM
EC50 [2]: 28 µM
growth inhibition (GI) [5]: Active

CN(Cc1ccsc1)CC1CCN(CCc2cccc(Br)c2)CC1
IC50 [1]: 3.6 µM
EC50 [2]: 83 µM
growth inhibition (GI) [3]: Active

CN(Cc1ccsc1)CC1CCN(Cc2ccccc2Cl)CC1
IC50 [1]: 2.7 µM
EC50 [2]: 1810 µM

CN(Cc1ccsc1)CC1CCN(Cc2ccccc2)CC1
IC50 [1]: 26.7 µM
EC50 [2]: > 12000 µM

CN(Cc1ccsc1)CC1CCN(Cc2ccc(Cl)cc2)CC1
IC50 [1]: 5.9 µM
EC50 [2]: 934 µM
